The values below come from ChEMBL document CHEMBL1250520, “Antitumor agents. 280. Multidrug resistance-selective desmosdumotin B analogues” (2010).

In assay [1] the test system is KB. In words: Anticancer activity against human KB cells after 3 days by SRB assay. The assay is classed as functional. Particulars: 72 h, read-out: ED50 (the source's name). In outline: (§1)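 Cells seeded at 1500–7500 per well, compounds added from DMSO-diluted stock, grown 3 days in RPMI-1640 with 25mM HEPES, 0.25% sodium bicarbonate, 10% FBS and kanamycin. Attached cells fixed in cold 50% TCA, stained with 0.4% sulforhodamine B, absorbance read at 562 nm after dye solubilization. ED50 is the 50% growth-reduction concentration, averaged from at least three independent determinations.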

For assay [2], the system named is Hep 3B2. The experiment in a line: Selectivity ratio of GI50 for human Hep3B cells to ED50 vincristine-resistant Hep3B cells. The assay is classed as functional.
The nature of assay [3]: Anticancer activity against human Hep3B cells after 3 days by SRB assay. The assay is classed as functional, Hep 3B2. Particulars: 72 h.
Assay [4] concerns KBVIN. The experiment in a line: Inhibition of Pgp efflux pump in human KBVIN cells by calcein AM assay. Type of assay: cell-based. In outline:
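KB-VIN cells, 10,000 per well, were grown 24 h in RPMI-1640 with 5% FBS. They were preincubated with compounds for 30 min at 37°C, then given fresh medium with 1 µM calcein-AM plus compounds for 30 min at 37°C in the dark. After cold PBS wash and hypotonic Tris-HCl lysis, fluorescence was read at Ex 494/Em 517 nm. Data pooled from two or more independent experiments.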

Assay [5] can be described thus: Anticancer activity against human KBVIN cells after 3 days by SRB assay. The assay is classed as functional. Particulars: 72 h, read-out: ED50 (the source's name). In outline: as §1
Assay [6] in a line: Anticancer activity against vincristine-resistant human Hep3B cells after 3 days by SRB assay. The assay is classed as functional, Hep 3B2. Particulars: 72 h.
The nature of assay [7]: Selectivity ratio of ED50 for human KB cells to ED50 for human KBVIN cells. The assay is classed as functional. An outline of the steps: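 Ratio of KB ED50 to KB-VIN ED50. Both values come from a 3-day sulforhodamine B assay with absorbance read at 562 nm. Cells were seeded at 1500–7500 per well and dosed from DMSO-diluted stock. Each ED50 is the mean of at least three independent determinations.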

The test system of assay [8] is KBVIN. In words: Induction of apoptosis in human KBVIN cells assessed as DNA fragmentation after 1 days by ELISA. Type of assay: functional, cell-based. In outline: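 Apoptosis in KB-VIN cells, including co-treatment with verapamil, read out by a Cell Death Detection ELISA PLUS kit.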

Structures are written as SMILES. The source made the active and inactive calls. The rule behind the calls is not given here.

Regarding `CCC1=C(O)c2c(oc(-c3ccc(C)cc3)cc2=O)C(CC)(CC)C1=O` [6,8,8-TRIETHYL-4-METHYL DESMOSDUMOTIN B], the EC50 in assay [1] came to 39.2 µM; in assay [5] it was 0.08 µM. Moreover, the RatioGI50 in assay [2] stood at 21. The figures for the GI50 in assay [3] and in assay [6] were 7.31 µM and 0.35 µM, respectively. In assay [4], the inhibition entry was “Active”. Moreover, in assay [7], the “Ratio ED50” value is on record as 460.
As to `CC[C@]1(O)C[C@H]2CN(CCc3c([nH]c4ccccc34)[C@@](C(=O)OC)(c3cc4c(cc3OC)N(C=O)[C@H]3[C@@](O)(C(=O)OC)[C@H](OC(C)=O)[C@]5(CC)C=CCN6CC[C@]43[C@@H]65)C2)C1` [VINCRISTINE], the concentration for 50% growth inhibition (GI50) in assay [3] is 0.0029 µM; in assay [6], 6.86 µM.
Regarding `CCC1=C(O)c2c(oc(-c3ccc(CC)cc3)cc2=O)C(CC)(CC)C1=O` [6,8,8-TRIETHYL-4-ETHYL DESMOSDUMOTIN B], the EC50 in assay [1] worked out at 21.9 µM; in assay [5], 0.07 µM. Besides, the RatioGI50 in assay [2] turned out to be 8.5. Besides, the GI50 is 6.09 µM in assay [3] and 0.72 µM in assay [6]. For the same compound, the inhibition result in assay [4] was “Active”. Also, the “Ratio ED50” value in assay [7] was 320.
Regarding `CCC1=C(O)c2c(oc(-c3ccccc3)cc2=O)C(CC)(CC)C1=O` [6,8,8-TRIETHYL DESMOSDUMOTIN B], the EC50 in assay [1] is > 237 µM; in assay [5], 1.07 µM. Further, the RatioGI50 in assay [2] is recorded as 30. Further, the 50% growth inhibitory concentration (GI50) in assay [3] is 47.6 µM; in assay [6] it was 1.57 µM. The outcome in assay [8] was Active. For the same compound, the inhibition result in assay [4] was “inactive”. Also, the “Ratio ED50” value in assay [7] is recorded as >221.
Turning to `CC(=O)O[C@H]1C(=O)[C@@]2(C)[C@H]([C@H](OC(=O)c3ccccc3)[C@]3(O)C[C@H](OC(=O)[C@H](O)[C@@H](NC(=O)c4ccccc4)c4ccccc4)C(C)=C1C3(C)C)[C@]1(OC(C)=O)CO[C@@H]1C[C@@H]2O` [PACLITAXEL], the results for the concentration for 50% growth inhibition (GI50) in assay [3] and in assay [6] were 0.0004 µM and 16.2 µM, respectively.
Consider `CCC1=C(O)c2c(oc(-c3cc(C)c(OC)cc3C)cc2=O)C(CC)(CC)C1=O`, for which the EC50 in assay [1] worked out at 36.6 µM; in assay [5] it was 7.58 µM. Further, the “Ratio ED50” value in assay [7] was determined as 5.
On the same counts, the results for `CCC1=C(O)c2c(oc(-c3ccc(O)c(C)c3C)cc2=O)C(CC)(CC)C1=O` are 6.5 µM, 2.75 µM and 2.
